High-throughput results from PubChem BioAssay.
T cruzi growth-1: blocks T. cruzi growth in NIH3T3 culture | 77,000 tested, 5.9% active | inhibition, % at 8.34 µM | T. cruzi beta-gal in NIH3T3, GalScreen luminescence, 90 h;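 active = mean inhibition above about 93%, with at least 55% of replicates each passing it, limit read from the data, passing the limit was not always enough; inconclusive = only one of those two conditions holds; inactive = neither condition holds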
Pf Dd2 inh: blocks growth of Plasmodium falciparum Dd2 parasites; AID 1159554; activity change, % at 10 µM; 94,000 tested, 2.3% active; P. falciparum Dd2 growth, SYBR Green, 72 h; hits give low values; in the data active = activity change below about -80%; inconclusive = no clear call, values can overlap the other calls
KDM4C inh: blocks human GASC-1 (KDM4C) demethylase activity; Q9H3R0; GST-KDM4C 2-372, H3K9me3 peptide, LANCE TR-FRET; inhibition, % at 12.5 µM; 96,000 tested, 0.15% active; AID 720574;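 active = mean replicate inhibition above about 25%, with at least 55% of replicates also reaching it, limit read from the data, passing the limit was not always enough; inconclusive = only one of those two conditions met; inactive = neither condition met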
Target sequence (Q9H3R0 2-372 limits assumed): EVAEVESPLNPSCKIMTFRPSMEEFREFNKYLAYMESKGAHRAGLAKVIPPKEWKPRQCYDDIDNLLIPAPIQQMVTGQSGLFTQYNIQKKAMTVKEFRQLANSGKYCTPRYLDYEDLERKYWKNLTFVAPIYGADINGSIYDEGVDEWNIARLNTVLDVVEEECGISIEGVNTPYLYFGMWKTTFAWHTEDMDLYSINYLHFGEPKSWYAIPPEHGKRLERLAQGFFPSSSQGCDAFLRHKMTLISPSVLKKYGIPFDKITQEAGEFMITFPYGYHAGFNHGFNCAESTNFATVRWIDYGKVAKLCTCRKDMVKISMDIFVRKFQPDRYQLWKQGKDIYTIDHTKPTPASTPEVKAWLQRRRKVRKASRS
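Test system: N-terminal GST-fused human GASC-1 (KDM4C) fragment, residues 2-372; quantity: GASC-1 enzyme at 10 nM final in reaction; dosing: single dose; schedule: 30 min demethylation and 1 h detection at room temperature; signal: LANCE TR-FRET, excitation 340 nm, emissions 618 and 671 nm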
IDH1 mut inh: IDH1 R132H (human) inhibition. O75874. IDH1 R132H reductase, diaphorase/resazurin fluorescence, 60 min. inhibition, % at 10 µM. 70,000 tested, 0.18% active; in the data active = inhibition above about 34%; inconclusive = no clear call, values can overlap the other calls; inactive = below about 11%;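 also: 0% = DMSO and 100% = no enzyme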
T cruzi growth-2: inhibitors of T. cruzi proliferation. inhibition, % at 8.35 µM. 5,600 tested, 72% active. shares compounds with T cruzi growth-1. T. cruzi beta-gal in NIH3T3, GalScreen luminescence, 90 h. AID 651739;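 active = mean replicate inhibition above about 95% and at least 55% of replicates individually reaching it, limit read from the data; inconclusive = only one of the two criteria is met; inactive = neither criterion is met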
T cruzi growth-3: blocks T. cruzi growth in NIH3T3 host cells; shares compounds with T cruzi growth-1; inhibition, % at 2.09 µM; T. cruzi beta-gal in NIH3T3, GalScreen luminescence, 90 h; 5,600 tested, 21% active;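 active = mean inhibition above about 95%, with at least 55% of replicates also reaching it, limit read from the data; inconclusive = meets just one of the two conditions; inactive = meets neither condition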;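 also: plate controls were neutral control median for no effect and positive control median for full effect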
NIH3T3 tox: NIH/3T3 (mouse) viability loss | shares compounds with T cruzi growth-1 | NIH/3T3 viability, CellTiter-Glo ATP luminescence, 90 h | cytotoxicity (signal decrease), % at 8.35 µM | 5,600 tested, 14% active;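 active = mean signal decrease across replicates above about 35% based on untreated-well scatter, with enough replicates individually passing, limit read from the data; inconclusive = no rule stated though some were filed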;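 also: 0% = median of neutral control wells and 100% = median of positive control wells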
NIH3T3 tox 2: kills mouse NIH/3T3 fibroblasts; shares compounds with T cruzi growth-1; NIH/3T3 viability, CellTiter-Glo ATP luminescence, 90 h; inhibition, % at 24.9 µM; 5,600 tested, 56% active; AID 651744;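 active = mean loss of cell viability signal at or above a set limit, and enough replicates individually reaching it; inconclusive = meets only the mean limit or only the replicate share; inactive = meets neither condition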;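 also: 0% = median of neutral control wells and 100% = median of positive control wells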
* marks the source's active call; other numbers are inactive results; u = inconclusive; x = not tested or not shown; + = active, no number. Only some compounds are listed: those with a hit (about 5.8% of all), similar ones and a draw of the others.

SMILES	T cruzi growth-1	Pf Dd2 inh	KDM4C inh	IDH1 mut inh	T cruzi growth-2	T cruzi growth-3	NIH3T3 tox	NIH3T3 tox 2
C[C@H]1CN([C@@H](C)CO)S(=O)(=O)c2ccc(-c3ccncc3)cc2O[C@@H]1CN(C)C(=O)Nc1ccc(F)cc1	104.6*	-13.4	24.8	59.3*	102.2*	88.8	15.1	u
COc1ccc(OC)c(S(=O)(=O)N2CCC(C(=O)Nc3cccc(SC)c3)CC2)c1	x	x	x	0.2	x	x	x	x
C[C@@H]1CN([C@@H](C)CO)C(=O)c2cc(NS(=O)(=O)c3ccc(F)cc3)ccc2O[C@@H](C)CCCCO[C@@H]1CN(C)Cc1ccccc1	104.9*	-55.5	-0.2	-1.1	99.2*	81.7	19.9	106.9*
C[C@@H]1CN([C@H](C)CO)C(=O)c2cc(C#CCN(C)C)cnc2O[C@@H]1CN(C)Cc1ccc(C(=O)O)cc1	104.9*	-1.5	6.7	1.0	-7.2	3.5	-19.7	-5.3
Cc1ccccc1-c1ccc([C@H]2[C@H]3CN(C(=O)Nc4ccccc4)CCCCN3[C@H]2CO)cc1	118.0*	0.8	-0.2	x	112.3*	30.3	14.9	34.0*
COc1ccc(S(=O)(=O)N[C@H]2CC[C@H](CCn3cc(-c4ccccc4F)nn3)O[C@@H]2CO)cc1	-18.0	-11.5	-1.4	0.0	x	x	x	x
C[C@H]1CN([C@@H](C)CO)C(=O)c2cccc(NC(=O)c3ccncc3)c2O[C@H]1CN(C)Cc1ccc2c(c1)OCO2	96.6*	-2.5	1.0	0.5	108.1*	85.9	3.2	u
COc1ccc2c3c(n(C)c2c1)[C@H](CO)N(Cc1ccccc1)CC31CN(CC2CC2)C1	x	-23.8	-0.6	x	x	x	x	x
CC(C)NC(=O)N(C)C[C@H]1Oc2cc(-c3ccncc3)ccc2S(=O)(=O)N([C@H](C)CO)C[C@@H]1C	107.0*	-1.2	-1.2	0.5	86.6	57.7	0.9	10.5
O=C(C1CCCC1)N1C[C@H]2[C@@H](c3ccccc31)[C@H](CO)N2C(=O)c1ccccc1F	100.4*	2.7	4.1	x	90.4	37.8	5.9	u
COc1ccc(S(=O)(=O)N(C)C[C@H]2Oc3cc(-c4cccc(F)c4)ccc3S(=O)(=O)N([C@H](C)CO)C[C@@H]2C)cc1	x	-71.8	-1.2	-1.1	x	x	x	x
CC(=O)N(C)C[C@H]1Oc2cc(C#CC3CCCCC3)ccc2S(=O)(=O)N([C@H](C)CO)C[C@@H]1C	u	-44.2	-2.0	1.6	103.5*	78.3	42.0*	u
O=C(C1CCCCC1)N1C[C@H]2[C@@H](c3ccccc31)[C@@H](CO)N2Cc1ccccc1Cl	101.4*	-14.4	0.4	x	102.6*	23.8	14.7	33.7
COc1ccc(S(=O)(=O)Nc2cccc3c2O[C@@H](CN(C)Cc2ccc(Cl)c(Cl)c2)[C@H](C)CN([C@@H](C)CO)C3=O)cc1	102.0*	-39.5	0.0	0.8	110.5*	1.4	13.7	17.8
COc1ccc(CNC(=O)c2cc3c(c(-c4cccc(-c5cccc(C#N)c5)c4)n2)[C@@H](CCO)N([S@](=O)C(C)(C)C)C3)cc1	u	-72.9	-7.0	0.0	106.9*	100.0*	19.3	45.0*
C[C@@H]1CCCCO[C@H](CN(C)CC2CCCCC2)[C@H](C)CN([C@H](C)CO)C(=O)c2cc(NC(=O)Nc3ccccc3)ccc2O1	u	u	-1.8	x	101.5*	89.8	28.5	104.6*
Cc1cccc(S(=O)(=O)N2CCCCN3[C@H](CO)[C@@H](c4ccc(C#CC5CC5)cc4)[C@H]3C2)c1	93.7	-32.3	-0.9	x	x	x	x	x
CCCC#Cc1ccc([C@@H]2[C@@H](CO)N(C(=O)C3CC3)[C@H]2C#N)cc1	101.3*	-13.9	2.3	x	97.7*	69.9	-4.9	35.8*
Cc1ccc(-c2ccc3c(c2)O[C@H](CN(C)C(=O)NC(C)C)[C@H](C)CN([C@@H](C)CO)S3(=O)=O)cc1	35.0	20.4	-2.3	-3.8	x	x	x	x
C/C=C/c1cnc2c(c1)C(=O)N([C@@H](C)CO)C[C@@H](C)[C@H](CN(C)C(=O)c1ccc3c(c1)OCO3)O2	47.8	-18.6	5.2	-0.4	x	x	x	x
Cc1noc(C)c1NC(=O)N(C)C[C@@H]1OCc2cn(nn2)CCCC(=O)N([C@H](C)CO)C[C@@H]1C	u	1.0	-0.7	-1.1	15.6	-1.6	-3.1	-11.6
COc1ccc2c3c(n(C)c2c1)[C@@H](CO)N(C(=O)C1CCOCC1)CC31CCN(C(=O)C2CCOCC2)CC1	x	41.5	0.8	x	x	x	x	x
C[C@@H]1CN([C@H](C)CO)C(=O)c2cc(N(C)C)ccc2O[C@H]1CN(C)Cc1ccc(C(F)(F)F)cc1	11.0	-14.3	1.0	0.3	x	x	x	x
C/C=C/c1ccc2c(c1)O[C@H](CN(C)C(=O)Nc1cc(F)ccc1F)[C@@H](C)CN([C@H](C)CO)S2(=O)=O	28.0	-33.1	-1.9	3.2	x	x	x	x
C[C@H]1CN([C@@H](C)CO)C(=O)c2cc(/C=C/c3ccccc3)cnc2O[C@@H]1CN(C)Cc1ccc2c(c1)OCO2	118.0*	-40.7	0.0	0.3	108.2*	72.5	14.2	102.5*
SMILES	T cruzi growth-1	Pf Dd2 inh	KDM4C inh	IDH1 mut inh	T cruzi growth-2	T cruzi growth-3	NIH3T3 tox	NIH3T3 tox 2
COc1ccc(CN(C)C[C@H]2OCCCC[C@H](C)Oc3ccc(NS(=O)(=O)c4ccccc4)cc3C(=O)N([C@@H](C)CO)C[C@H]2C)cc1	103.3*	-68.7	-1.3	x	108.9*	41.9	24.2	89.5*
Cc1ccccc1-c1ccc([C@H]2[C@@H](CO)N3CCCCN(S(=O)(=O)c4cn(C)cn4)C[C@@H]23)cc1	114.9*	20.9	0.9	x	3.1	-25.1	1.0	31.8*
CC=Cc1ccc2n(c1=O)C[C@@H]1[C@@H](CO)[C@H](C(=O)NC3CCCC3)N(Cc3ccccc3)[C@H]21 (mixture of isomers)	35.1	-15.2	4.4	x	x	x	x	x
C[C@H](CO)N1C[C@H](C)[C@H](CN(C)C(=O)NC2CCCCC2)Oc2ncc(-c3cccc(C(F)(F)F)c3)cc2C1=O	x	-1.1	-0.8	-3.9	x	x	x	x
CN(C)CCCNC(=O)C[C@@H]1CC[C@@H]2[C@H](COC[C@@H](O)CN2CC2CCCC2)O1	4.7	-9.4	9.0	x	x	x	x	x
C[C@@H]1CCCCO[C@@H](CN(C)S(=O)(=O)c2ccc(Cl)cc2)[C@@H](C)CN([C@H](C)CO)C(=O)c2cc(NC(=O)C3CCCCC3)ccc2O1	-10.7	-79.1	-1.7	x	x	x	x	x
CC(C)(C)[S@](=O)N1Cc2cc(C(=O)NCc3ccccc3F)nc(-c3cccc(-c4ccncc4)c3)c2[C@@H]1CCO	99.2*	-77.3	-1.3	-0.1	102.5*	90.5	19.9	103.2*
COc1ccc(NC(=O)N2CCCCN3[C@H](C2)[C@@H](c2ccc(-c4ccccc4C)cc2)[C@@H]3CO)cc1	98.4*	-25.7	-1.3	x	97.8*	86.7	24.0	104.0*
